{"source": "the RNAGym collection of RNA variant scans (doi:10.1126/science.aae0568)", "parents": {"B1": {"name": "tRNA (parent)", "chain": "GUUCCGUUGGCGUAAUGGUAACGCGUCUCCCUCCUAAGGAGAAGACUGCGGGUUCGAGUCCCGUACGGAACG"}}, "note": "This sample holds only a part of the variants without activity."}
{"variants_of": "B1", "experiment": "yeast fitness relative to wild type (ratio to wild type); higher = fitter; tRNA-Arg(CCU), competitive growth, 37 C, YPD", "how_it_was_run": "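Gene amplicons from the start population and from each of six end populations were read by 100-nucleotide paired-end sequencing. Those end populations came from pooled Saccharomyces cerevisiae strains carrying tRNA-Arg(CCU) gene variants at the native locus, competed in YPD at 37°C for 24 hours. Fitness relative to wild type was worked out from changes in genotype frequencies. Genotypes needed ≥ 100 starting reads, and estimates < 0.5 were set to 0.5.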"}
{"variant": "C31G U59A A65U C66A", "yeast fitness": "≤ 0.5"}
{"variant": "C31U U32C C34A C55U", "yeast fitness": "≤ 0.5"}
{"variant": "C31U U54C U59C", "yeast fitness": 0.562}
{"variant": "C31G G51C A70G", "yeast fitness": "≤ 0.5"}
{"variant": "C31G G51C A70U", "yeast fitness": 0.561}
{"variant": "C31U C60U", "yeast fitness": 0.841}
{"variant": "C31G C62A", "yeast fitness": 0.607}
{"variant": "C31U C33U A37G A57C", "yeast fitness": "≤ 0.5"}
{"variant": "C31G G41A G52C C60U C62G", "yeast fitness": 0.53}
{"variant": "C31U U35C U53C", "yeast fitness": "≤ 0.5"}
{"variant": "C31G A45G U54C G56U", "yeast fitness": "≤ 0.5"}
{"variant": "C31U G38C G63A G68C A69G", "yeast fitness": 0.673}
{"variant": "C31G G51A C55G G68C", "yeast fitness": 0.56}
{"variant": "C31G C34G C66A", "yeast fitness": 0.568}
{"variant": "U32A A42C G63C A65U C66U", "yeast fitness": "≤ 0.5"}
{"variant": "C31U A57C C66U", "yeast fitness": 0.663}
{"variant": "C31G C34U A40C C60A C61A G63A", "yeast fitness": "≤ 0.5"}
{"variant": "C31U G48A A69U", "yeast fitness": 0.757}
{"variant": "C31G G41A U47C G52C C60U C62G C66G", "yeast fitness": "≤ 0.5"}
{"variant": "C31G G63A C66U", "yeast fitness": 0.64}
{"variant": "C31U C55G A70C", "yeast fitness": 0.535}
{"variant": "C31G G58C C62U", "yeast fitness": 0.838}
{"variant": "C31G C34U", "yeast fitness": 0.626}
{"variant": "C31U G63C", "yeast fitness": 0.766}
{"variant": "C31U C33A G50A G68U", "yeast fitness": 0.596}
{"variant": "C31G U35C", "yeast fitness": 0.823}
{"variant": "C31U G48C C66U", "yeast fitness": 0.741}
{"variant": "C31G C34G A57C", "yeast fitness": 0.685}
{"variant": "C31U C34U G50A G52A A57G G67C", "yeast fitness": "≤ 0.5"}
{"variant": "U32A A37C G51C A57U", "yeast fitness": "≤ 0.5"}
{"variant": "U32C A37C A57U", "yeast fitness": "≤ 0.5"}
{"variant": "U32C A43C C49U", "yeast fitness": 0.648}
{"variant": "C31U G44A A45U", "yeast fitness": 0.893}
{"variant": "C31G G41A A65C", "yeast fitness": "≤ 0.5"}
{"variant": "C31U U53C", "yeast fitness": 0.633}
{"variant": "C31U U53A", "yeast fitness": 0.656}
{"variant": "U32C A42U G51C", "yeast fitness": 0.533}
{"variant": "C31G G67U", "yeast fitness": 0.655}
{"variant": "C31U G50A G67A", "yeast fitness": 0.63}
{"variant": "C31U C55U C61A G67A", "yeast fitness": "≤ 0.5"}
{"variant": "U32C A43C", "yeast fitness": 0.83}
{"variant": "C31U U54C", "yeast fitness": 0.82}
{"variant": "C31U G44C C60U", "yeast fitness": 0.689}
{"variant": "U32C", "yeast fitness": 0.966}
{"variant": "U32A", "yeast fitness": 0.742}
{"variant": "U32A C33G", "yeast fitness": 0.706}
{"variant": "C31G A37C A70C", "yeast fitness": "≤ 0.5"}
{"variant": "C31U G48A C61U A65C", "yeast fitness": "≤ 0.5"}
{"variant": "C31G G44A G51C A65G", "yeast fitness": 0.537}
{"variant": "C31G A40G A45C U47C U53A A70U", "yeast fitness": "≤ 0.5"}
{"variant": "C31G U35C C66U", "yeast fitness": 0.558}
{"variant": "C31U G39A G44A C61U", "yeast fitness": "≤ 0.5"}
{"variant": "C31G G68C", "yeast fitness": 0.684}
{"variant": "C31G G68A", "yeast fitness": 0.802}
{"variant": "U32C C33A", "yeast fitness": 0.628}
{"variant": "C31U C33G G50C", "yeast fitness": 0.508}
{"variant": "C31G C55G", "yeast fitness": 0.592}
{"variant": "C31G C55U", "yeast fitness": 0.683}
{"variant": "U32C A45U G52A A70U", "yeast fitness": "≤ 0.5"}
{"variant": "C31U A40G G48C", "yeast fitness": 0.559}
{"variant": "C31U A37U C66U", "yeast fitness": 0.542}
{"variant": "C31U A42C", "yeast fitness": 1.17}
{"variant": "C31U C60G A70G", "yeast fitness": 0.675}
{"variant": "C31G A36C G68A A70C", "yeast fitness": "≤ 0.5"}
{"variant": "C31U U47G G56C", "yeast fitness": "≤ 0.5"}
{"variant": "C31G A43U C46G A70U", "yeast fitness": 0.527}
{"variant": "C31G G67C A69U", "yeast fitness": "≤ 0.5"}
{"variant": "C31G C49G", "yeast fitness": 0.753}
{"variant": "C31U A42C U54A", "yeast fitness": "≤ 0.5"}
{"variant": "C31U C33U C34G A40C G63A", "yeast fitness": "≤ 0.5"}
{"variant": "U32C A40U C55G", "yeast fitness": 0.703}
{"variant": "U32C A42G G63A", "yeast fitness": 0.556}
{"variant": "C31G C33U U59G C66U G68A", "yeast fitness": 0.543}
{"variant": "U32A C34A U53C U64A", "yeast fitness": "≤ 0.5"}
{"variant": "U32A A40U G41C C46A G52A", "yeast fitness": 0.656}
{"variant": "C31G A42U A43C", "yeast fitness": 1.15}
{"variant": "C31U U47A G51U", "yeast fitness": "≤ 0.5"}
{"variant": "U32A A45U", "yeast fitness": 0.789}
{"variant": "C31G A40G C49U G50C", "yeast fitness": "≤ 0.5"}
{"variant": "C31G C33G G63A", "yeast fitness": "≤ 0.5"}
{"variant": "C31G A45C C49A", "yeast fitness": 0.807}
{"variant": "U32C A40U A69C", "yeast fitness": 0.747}
{"variant": "U32C C33U A42U A57G", "yeast fitness": "≤ 0.5"}
{"variant": "C31G G44C U53C A65U A70G", "yeast fitness": "≤ 0.5"}
{"variant": "C31G A36U G39A C62U", "yeast fitness": "≤ 0.5"}
{"variant": "C31U G48A", "yeast fitness": 0.949}
{"variant": "C31U G48C", "yeast fitness": 1}
{"variant": "C31G A36C G50A C62U G68A A69C", "yeast fitness": "≤ 0.5"}
{"variant": "C31U C33A A43U G48A U53A", "yeast fitness": "≤ 0.5"}
{"variant": "U32A C34U C61U", "yeast fitness": 0.54}
{"variant": "C31A G63C G67C", "yeast fitness": "≤ 0.5"}
{"variant": "C31G G38U", "yeast fitness": 0.804}
{"variant": "C31U G67U A69G", "yeast fitness": 0.747}
{"variant": "U32C A40U C55A G56C", "yeast fitness": "≤ 0.5"}
{"variant": "C31G G44C A69C A70C", "yeast fitness": 0.528}
{"variant": "C31U A42U A43U C60U A69U", "yeast fitness": 0.51}
{"variant": "U32C A43C A65U", "yeast fitness": 0.503}
{"variant": "C31G A43U C46G C62U", "yeast fitness": "≤ 0.5"}
{"variant": "C31U A42C U47G G52C A57U", "yeast fitness": "≤ 0.5"}
{"variant": "U32C A43G A45G", "yeast fitness": 0.608}
{"variant": "C31U G41C A43C", "yeast fitness": 0.722}
{"variant": "C31G C33G U47A", "yeast fitness": 0.581}
{"variant": "C31U U47C A65G A69U", "yeast fitness": "≤ 0.5"}
{"variant": "U32A C33U A42U C60A", "yeast fitness": 0.595}
{"variant": "C31G G58C", "yeast fitness": 0.88}
{"variant": "C31U C46G", "yeast fitness": 0.972}
{"variant": "C31U C46A", "yeast fitness": 1.01}
{"variant": "U32A A43G C61U", "yeast fitness": "≤ 0.5"}
{"variant": "U32A A70U", "yeast fitness": 0.857}
{"variant": "C31U C34G G50A", "yeast fitness": "≤ 0.5"}
{"variant": "C31U G39C A40U", "yeast fitness": 0.838}
{"variant": "C31U G50A A70U", "yeast fitness": 0.677}
{"variant": "C31G C34U A40C", "yeast fitness": 0.526}
{"variant": "C31U A37G U47C G63A", "yeast fitness": "≤ 0.5"}
{"variant": "C31U G58C C61A A69U", "yeast fitness": 0.505}
{"variant": "C31G C46U A65U", "yeast fitness": 0.789}
{"variant": "C31U C49U A69U", "yeast fitness": 0.889}
{"variant": "U32C A57G", "yeast fitness": 0.861}
{"variant": "U32C A40G C62G G68A A69C", "yeast fitness": "≤ 0.5"}
{"variant": "C31G A40G", "yeast fitness": 0.719}
{"variant": "C31U G44C A65C", "yeast fitness": 0.594}
{"variant": "C31U A40U A45U", "yeast fitness": 0.618}
{"variant": "C31U A69C", "yeast fitness": 1.04}
{"variant": "U32A G63U U64A A65U", "yeast fitness": 0.634}
{"variant": "C31U G58C U59G C61G", "yeast fitness": "≤ 0.5"}
{"variant": "C31G C33U A42U", "yeast fitness": 0.649}
{"variant": "U32A A42G C55U", "yeast fitness": "≤ 0.5"}
{"variant": "C31G A70U", "yeast fitness": 0.938}
{"variant": "C31G A70C", "yeast fitness": 0.689}
{"variant": "C31G G56U", "yeast fitness": 0.723}
{"variant": "C31G G56A", "yeast fitness": 0.98}
{"variant": "C31U C46U C49U", "yeast fitness": 0.905}
{"variant": "C31G A69U", "yeast fitness": 0.752}
{"variant": "C31G A69C", "yeast fitness": 0.907}
{"variant": "C31U C46A G58C A69U", "yeast fitness": 0.543}
{"variant": "U32A A37C C60A", "yeast fitness": "≤ 0.5"}
{"variant": "C31U C33G", "yeast fitness": 0.785}
{"variant": "C31U C33U", "yeast fitness": 0.723}
{"variant": "C31U G38C G52C", "yeast fitness": "≤ 0.5"}
{"variant": "C31U G48C G67C", "yeast fitness": 0.649}
{"variant": "C31U A65C", "yeast fitness": 0.926}
{"variant": "C31U C33U A40U A45G", "yeast fitness": 0.575}
{"variant": "C31U G58A A65C", "yeast fitness": 0.65}
{"variant": "C31U C34G C49U G52A", "yeast fitness": 0.725}
{"variant": "U32C A40U A43G", "yeast fitness": 0.684}
{"variant": "C31A U35C G41A", "yeast fitness": "≤ 0.5"}
{"variant": "U32A A40U", "yeast fitness": 0.774}
{"variant": "U32A A40C", "yeast fitness": 0.694}
{"variant": "C31G C33U", "yeast fitness": 0.673}
{"variant": "C31G C33G", "yeast fitness": 0.565}
{"variant": "C31U G52C U54A C66U", "yeast fitness": "≤ 0.5"}
{"variant": "C31U C60U U64C", "yeast fitness": 0.695}
{"variant": "C31G A40U C60G G67A", "yeast fitness": "≤ 0.5"}
{"variant": "C31G U32C", "yeast fitness": 0.754}
{"variant": "C31U C49U U64A", "yeast fitness": 0.685}
{"variant": "U32C A45U G67A", "yeast fitness": "≤ 0.5"}
{"variant": "C31U G48C C55A C60G A69G", "yeast fitness": "≤ 0.5"}
{"variant": "C31G A40G A45C U53A", "yeast fitness": "≤ 0.5"}
{"variant": "C31A G68U A69C", "yeast fitness": "≤ 0.5"}
{"variant": "U32C A36U C61U", "yeast fitness": "≤ 0.5"}
{"variant": "U32C A36U C61G", "yeast fitness": "≤ 0.5"}
{"variant": "C31G U47G U53G C61U G68A", "yeast fitness": "≤ 0.5"}
{"variant": "C31G C34U A40C G50A C55G C62A", "yeast fitness": "≤ 0.5"}
{"variant": "C31U A42G G58A", "yeast fitness": 0.716}
{"variant": "U32A A37C", "yeast fitness": 0.771}
{"variant": "C31U C61U G68C", "yeast fitness": "≤ 0.5"}
{"variant": "C31U C46G G63A", "yeast fitness": 0.606}
